Data on nine molecules can be found in PubChem BioAssay.

Assay [1] is described as follows: inhibitors of TNFa-induced NFkB p65 translocation, primary screen, imaging, HUVEC, MLSMR starter and 10KST1 sets (AID 438;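 active = inhibition above 20% together with a positive visual image hit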;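 note: compound added about 3h40 before a 20 min TNFalpha stimulation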;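 for inhibition: signal is the nuclear over cytoplasmic p65 intensity ratio per well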). Particulars: HUVEC TNFa-induced p65 nuclear translocation; cell count: measured here: nuclei count (cytotoxicity indicator), at 2.08 µM; inhibition: at 2 µM, stronger effect = higher value, 0% TNFa-plus-vehicle, 100% no-TNFa wells.
Assay [2] is described as follows: inhibitors of mutant huntingtin aggregation, primary screen, imaging, exon1htt(103Q)mCFP cells, high-content imaging (AID 483;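 active = visual image review flags a hit and inhibition of aggregation exceeds 20%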;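 note: compound exposure lasted 3 days before fixation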;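 for nuclei count: percent of the per-plate median nuclei count of sample wells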). Particulars: exon1htt(103Q)mCFP cell line, aggregate imaging, at 2 µM; inhibition of aggregation: stronger effect = higher value; nuclei count: measured here: cell count, toxicity.
Assay [3] in a line: inhibitors of E-selectin induction by TNFa, primary screen, imaging, HUVEC, immunofluorescence, MLSMR starter and 10KST1 sets (AID 487;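 active = visually confirmed hit in the image check and inhibition above 20%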;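 for inhibition: signal is fraction of cell area covered by stained E-selectin grains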;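 for nuclei count: 100% = median nuclei count of all wells on the same plate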). Particulars: HUVEC TNFalpha-induced E-selectin immunofluorescence imaging, at 2 µM; inhibition: stronger effect = higher value; nuclei count: measured here: cell number, toxicity.
Assay [4] deals with Voltage-gated potassium channel subunit beta-2 (Rattus norvegicus) (UniProt P62483). In words: KvBeta enzyme negative modulators, primary screen, biochemical, NADPH fluorescence (AID 622;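 active = fluorescence slope higher than the sample average by over 3 SD, cut at about -0.22 in these data, passing the limit was not always enough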;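 note: slope of raw intensity against log time taken from 70 to 1610 s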). Particulars: recombinant KvBeta, 4-cyanobenzaldehyde reduction, at 10 µM, stronger effect = higher value.
The target is the same in assay [5]. In words: KvBeta positive modulators, primary screen, biochemical, NADPH fluorescence (AID 623;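 active = NADPH fluorescence slope more negative than the mean of all samples by about 3 SD, 99.7% confidence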;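 note: fluorescence intensity change per second fitted from 20 to 320 s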). Particulars: Recombinant KvBeta, NADPH fluorescence decrease slope, 10 min; at 10 µM; stronger effect = lower value.
The target of assay [6] is Muscarinic acetylcholine receptor M4 (Homo sapiens) (UniProt P08173). In words: compounds altering M4/GIRK thallium flux, either direction, primary screen, M4 allosteric agonist project, cell-based, HEK293 M4/GIRK, BTC-AM (AID 625;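 active = fluorescence slope after compound addition differing from the mean of all tested samples at 99.7% confidence, mostly higher but some lower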;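 note: thallium influx through GIRK channels coupled to M4 in HEK293 cells with BTC-AM dye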). Particulars: at 10 µM, actives lie on both sides. The gist of the method: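 System: HEK293 cells with M4 receptor and GIRK channels | Incubation: Cells overnight at 37 °C, BTC-AM loading 1 h, reads 2 min total | Technique: Kinetic BTC-AM fluorescence sampled at 1 Hz, 10 s pre-addition baseline | Measure: Post-addition slope, 15–24 s, of baseline-normalized fluorescence | Control set: Carbachol positive, DMSO negative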

Assay [7] can be described thus: inhibitors of Sendai virus-induced IRF3 signaling, primary screen, TLR/RLR signaling modifier project, cell-based, Sendai virus stimulus, luciferase, 10K MLSCN set (AID 602276).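 Note: firefly luciferase from ISG56 promoter only with Renilla not read in this screen; 0% = Sendai virus plus DMSO and 100% = medium plus DMSO without virus.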 Particulars: HEK293 RL24 IRF3 luciferase reporter, at 10 µM, stronger effect = higher value.
A short description of assay [8]: inhibitors of poly I:C-induced TLR3 signaling, primary screen, cell-based, poly I:C stimulus, luciferase, 10K MLSCN set (AID 602277;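 active = inhibition of the reporter signal at or above 50%; inactive = inhibition below 50%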). Particulars: HEK293-TLR3 RL24 IRF3 luciferase reporter, at 10 µM, stronger effect = higher value. A general note: In a reporter assay the amount or activity of a reporter protein is the signal.

Activity calls are given as the source filed them.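 Rule for the calls, unless noted: active = inhibition at or above 50% at 10 µM; inactive = inhibition below 50%.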

Usually inhibition stands for the change of the read-out against control, counted positive when it falls.

Muscarinic acetylcholine receptor M4 (Homo sapiens), sequence (P08173 whole entry, looked up): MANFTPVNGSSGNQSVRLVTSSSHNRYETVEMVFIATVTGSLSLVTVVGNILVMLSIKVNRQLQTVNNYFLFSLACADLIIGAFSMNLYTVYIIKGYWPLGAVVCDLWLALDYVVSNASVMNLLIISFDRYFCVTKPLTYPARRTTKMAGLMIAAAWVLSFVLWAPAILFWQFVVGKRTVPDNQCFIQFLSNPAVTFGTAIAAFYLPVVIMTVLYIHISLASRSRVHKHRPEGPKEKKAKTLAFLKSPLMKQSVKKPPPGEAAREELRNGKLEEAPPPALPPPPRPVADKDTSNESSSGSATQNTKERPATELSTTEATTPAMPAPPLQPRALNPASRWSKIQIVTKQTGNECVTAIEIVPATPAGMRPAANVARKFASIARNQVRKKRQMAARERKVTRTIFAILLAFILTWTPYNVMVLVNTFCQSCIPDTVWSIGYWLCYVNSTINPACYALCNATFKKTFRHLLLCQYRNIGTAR
Voltage-gated potassium channel subunit beta-2 (Rattus norvegicus), sequence (P62483 whole entry, looked up): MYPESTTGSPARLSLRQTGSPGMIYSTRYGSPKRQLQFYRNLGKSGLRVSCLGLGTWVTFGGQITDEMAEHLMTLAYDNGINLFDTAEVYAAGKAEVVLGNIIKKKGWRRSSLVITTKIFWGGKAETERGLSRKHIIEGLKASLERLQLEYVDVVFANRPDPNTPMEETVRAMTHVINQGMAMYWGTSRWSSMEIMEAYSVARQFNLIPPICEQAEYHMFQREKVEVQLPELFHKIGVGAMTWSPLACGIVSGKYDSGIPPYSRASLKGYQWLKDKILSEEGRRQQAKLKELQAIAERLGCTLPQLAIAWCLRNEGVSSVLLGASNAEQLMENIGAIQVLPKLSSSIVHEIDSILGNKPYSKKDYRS

On to `CC(NC(=O)CSc1n[nH]c(=O)n1C1CC1)C12CC3CC(CC(C3)C1)C2` (centres undefined), for which the cell count in assay [1] was determined as 563. Further, the inhibition in assay [1] is -23% (inactive); in assay [3], -5.1% (inactive); in assay [7], 7.91% (inactive); in assay [8], 23.3% (inactive). Besides, the inhibition of aggregation in assay [2] was -6.1% (inactive). For the same molecule, the nuclei count in assay [2] was determined as 101%; in assay [3], 110%. Besides, the fluorescence slope in assay [4] is -0.378 (inactive); in assay [6], 0.00652 (inactive). The NADPH fluorescence slope in assay [5] is 8.6e-05 (inactive).

As for `CC(C(=O)NCCCN1CCOCC1)n1cccc1C(=O)c1ccccc1` (centres undefined), the cell count in assay [1] was determined as 572. Moreover, the inhibition in assay [1] is 2.7% (inactive); in assay [3], -1.5% (inactive); in assay [7] it was 17.2% (inactive); in assay [8], 17% (inactive). Besides, the inhibition of aggregation in assay [2] is -8.2% (inactive). Besides, the nuclei count is 104% in assay [2] and 94.2% in assay [3]. In addition, the fluorescence slope in assay [4] is -0.549 (inactive); in assay [6], 0.00579 (inactive). For the same molecule, the NADPH fluorescence slope in assay [5] is -3.4e-05 (inactive).

With `Cc1ccc(S(=O)(=O)NCCc2ccncc2)cc1`, the cell count in assay [1] came to 560. The inhibition in assay [1] was -1.9% (inactive); in assay [3] it was -47.2% (inactive); in assay [7], 7.81% (inactive); in assay [8], 17.1% (inactive). In assay [2], the inhibition of aggregation is 6.8% (inactive). The nuclei count was 92.8% in assay [2] and 106% in assay [3]. The figures for the fluorescence slope in assay [4] and in assay [6] were -0.578 (inactive) and 0.00601 (inactive), respectively. In addition, the NADPH fluorescence slope in assay [5] was -5.6e-05 (inactive).

In the case of `Cc1nnc(C)n1/N=C/c1cccc(Oc2ccccc2)c1`, in assay [1], the cell count came to 344. In addition, the inhibition was -0.6% (inactive) in assay [1], -5.9% (inactive) in assay [3], 21.3% (inactive) in assay [7] and 31.8% (inactive) in assay [8]. Also, in assay [2], the inhibition of aggregation was 0.1% (inactive). Further, the nuclei count in assay [2] was found to be 102%; in assay [3] it was 106%. In addition, the fluorescence slope in assay [4] is -0.462 (inactive); in assay [6], 0.00567 (inactive). Also, in assay [5], the NADPH fluorescence slope is 1.6e-05 (inactive).

On to `Cc1ccc2nc(SCC(=O)NCc3ccco3)c(C#N)cc2c1`, for which the cell count in assay [1] came out at 388. For the same molecule, the inhibition in assay [1] is -4.7% (inactive); in assay [3] it was 1.8% (inactive); in assay [7], -4.71% (inactive); in assay [8] it was -2.98% (inactive). Further, in assay [2], the inhibition of aggregation is 17.5% (inactive). The nuclei count in assay [2] came out at 100%; in assay [3], 99.6%. For the same molecule, the fluorescence slope in assay [4] is -0.592 (inactive); in assay [6], 0.00711 (inactive). Moreover, the NADPH fluorescence slope in assay [5] was 1.6e-05 (inactive).

As to `CCOC(=O)c1c(NC(=O)OC)sc(C(=O)N(C)C)c1C`, the cell count in assay [1] is 321. For the same molecule, the inhibition in assay [1] is -5.4% (inactive); in assay [3], 1.1% (inactive); in assay [7], 7.2% (inactive); in assay [8], 14.6% (inactive). Further, the inhibition of aggregation in assay [2] is 1.3% (inactive). The nuclei count was determined as 103% in assay [2] and 115% in assay [3]. Moreover, the fluorescence slope in assay [4] was -0.312 (inactive); in assay [6], 0.00682 (inactive). Also, the NADPH fluorescence slope in assay [5] was -4.5e-05 (inactive).

Take `O=C(OCc1cc2ccccc2[nH]c1=O)c1ccncc1`: the cell count in assay [1] was 826. Also, the inhibition in assay [1] was -3.9% (inactive); in assay [3] it was -66% (inactive); in assay [7], 19.9% (inactive); in assay [8], 23.1% (inactive). For the same molecule, in assay [2], the inhibition of aggregation is 25.6% (inactive). Also, the nuclei count in assay [2] is 104%; in assay [3], 115%. Also, the fluorescence slope in assay [4] is -0.536 (inactive); in assay [6] it was 0.00554 (inactive). Further, in assay [5], the NADPH fluorescence slope was -4.4e-05 (inactive).

`C=CCn1c(SCc2ccc3nonc3c2)nnc1-c1cccs1`: the cell count in assay [1] amounted to 644. Further, the inhibition in assay [1] was -14% (inactive); in assay [3], 13.9% (inactive); in assay [7] it was 15% (inactive); in assay [8] it was 17.7% (inactive). Also, the inhibition of aggregation in assay [2] was 3.4% (inactive). Besides, the nuclei count in assay [2] came out at 91.6%; in assay [3], 92.9%. The fluorescence slope in assay [4] was -0.384 (inactive); in assay [6] it was 0.00442 (inactive). Besides, in assay [5], the NADPH fluorescence slope was 4.9e-05 (inactive).

Regarding `COC(=O)c1cccc(NC(=O)NC2CCCN2S(=O)(=O)c2ccc(Cl)cc2)c1` (centres undefined), the cell count in assay [1] was 612. Besides, the inhibition was -16.1% (inactive) in assay [1], -144% (inactive) in assay [3], 14% (inactive) in assay [7] and 20.5% (inactive) in assay [8]. Besides, the inhibition of aggregation in assay [2] was 2.9% (inactive). The nuclei count in assay [2] turned out to be 101%; in assay [3], 141%. Further, the fluorescence slope in assay [4] is -0.392 (inactive); in assay [6] it was 0.00559 (inactive). In assay [5], the NADPH fluorescence slope was -6.9e-05 (inactive).
